The list is not random: actives were taken first. Their share in the collection is about 2.6%.
NR2E3 ag-1: human photoreceptor-specific nuclear receptor agonism; Q9Y5X4; CHO-S Gal4-NCOR/VP16-NR2E3 two-hybrid, luciferase; inhibition of corepressor binding, % at 3.98 µM; 360,000 tested, 0.35% active;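 active means inhibition above the mean of all tested compounds plus 3 SD, cut at about 70% in these data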;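 further: 0% = DMSO with NR2E3 transfected cells and 100% = cells lacking NR2E3 construct; higher means lower luciferase signal from less NR2E3 corepressor binding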
Target sequence (Q9Y5X4 whole entry, looked up, the tested form may be a part): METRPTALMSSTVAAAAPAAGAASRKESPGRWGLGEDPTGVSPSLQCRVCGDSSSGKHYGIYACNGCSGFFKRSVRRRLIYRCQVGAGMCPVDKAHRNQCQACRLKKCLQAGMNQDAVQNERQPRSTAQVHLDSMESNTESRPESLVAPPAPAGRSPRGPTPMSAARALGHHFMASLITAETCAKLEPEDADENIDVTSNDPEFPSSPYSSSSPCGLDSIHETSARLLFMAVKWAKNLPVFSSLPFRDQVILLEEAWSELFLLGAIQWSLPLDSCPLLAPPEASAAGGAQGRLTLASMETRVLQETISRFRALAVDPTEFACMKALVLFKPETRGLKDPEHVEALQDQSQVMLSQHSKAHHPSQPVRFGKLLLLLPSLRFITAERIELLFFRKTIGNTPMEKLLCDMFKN
PG9 binder: PG9 antibody binding by small molecule. TR-FRET gp120-PG9 antibody binding. inhibition, % at 6.7 µM. 360,000 tested, 0.43% active; in the data active means inhibition above about 8.5%
NR1D1 modulator: modulators of human Rev-erb alpha DNA binding; P20393; Rev-erbα–FITC-DNA binding, fluorescence polarization, 90 min; activity, % at 10 µM; 370,000 tested, 0.79% active; AID 1259318;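 active means activity above about 14%, limit read from the data; passing the limit was not always enough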;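 further: 0% = DMSO wells with 35 nM protein and 100% = DMSO wells with 750 nM protein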
rCAG binder: molecules binding r(CAG) RNA repeats; r(CAG) RNA repeat, TO-PRO-1 dye displacement fluorescence; inhibition, % at 3 µM; 370,000 tested, 1.3% active; AID 651821;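 active means inhibition above the plate cutoff, the mean of all test compounds on that plate plus 3 SD, cut at about 35% in these data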;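 further: 0% = DMSO alone and 100% = 100 µM mitoxantrone as full dye displacement; higher means more dye released from RNA so lower well fluorescence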
NR2E3 ag-2: agonists of human nuclear receptor NR2E3. 320,000 tested, 0.12% active. GST-NR2E3/biotin-RetCOR TR-FRET, 1536-well. Q9Y5X4. AID 2300. inhibition of corepressor binding, % at 4.78 µM;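 active means percent inhibition above the cutoff of mean plus 3 SD of all tested compounds, set per screening campaign, cut at about 20% in these data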;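 further: 0% = DMSO wells and 100% = biotin wells as full block of FRET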
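system = GST-tagged NR2E3 plus biotinylated RetCOR corepressor | input = 1.35 nM GST-NR2E3 | also added = 7 nM biotin-RetCOR | schedule = 5 h incubation at 4 °C | measured by = TR-FRET with europium anti-GST and streptavidin-D2, 340 nm excitation | read-out = percent loss of FRET ratio relative to control wells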
NR2E3 ag confirm: NR2E3 agonism confirmed in two-hybrid assay. inhibition, % at 3.98 µM. 2,300 tested, 51% active. AID 624378. shares compounds with NR2E3 ag-1. CHO-S mammalian two-hybrid NR2E3-NCOR, luciferase luminescence;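 active means average inhibition above a cutoff equal to the mean inhibition of all tested compounds plus one SD, cut at about 70% in these data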;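 further: 0% = DMSO in NR2E3 cells and 100% = DMSO in cells lacking NR2E3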
GAL4-VP16 luc: GAL4-VP16 reporter inhibition in NR2E3 agonist counterscreen; shares compounds with NR2E3 ag-1; CHO-S GAL4-VP16 luciferase reporter, luminescence; inhibition, % at 3.98 µM; 2,300 tested, 29% active; AID 624379;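 active means mean inhibition above a cutoff equal to the average over all tested compounds plus one standard deviation, cut at about 70% in these data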;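 further: luciferase from a UAS reporter driven by GAL4-VP16 transactivation; 0% = DMSO with VP16-transfected cells and 100% = DMSO with cells lacking VP16; higher means less reporter light so more repression of VP16 activity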
Numbers without * were called inactive; . = no result given.

SMILES	NR2E3 ag-1	PG9 binder	NR1D1 modulator	rCAG binder	NR2E3 ag-2	NR2E3 ag confirm	GAL4-VP16 luc
CC(C)CCCCCCCCCCCCC(=O)NCC(=O)NC1C(O)C(O)C(Nc2ncnc3nc[nH]c23)OC1C(O)CO (stereo not given)	100*	.	.	.	.	100*	101*
O=c1c2ccccc2c(-c2ccccc2)nn1Cc1c(Cl)cccc1Cl	-5	1	6	-2	1	.	.
CCCCC(=O)NC(=S)Nc1cc(C(=O)O)ccc1OC	-8	-2	-2	0	3	.	.
O=C(NC(=O)N1CCN(c2cccc(Cl)c2)CC1)c1ccc(Cl)cc1	80*	0	0	-2	0	95*	54
CCOc1cc2[nH]c(=S)n(Cc3ccc(C(=O)NCCCN(CC)CC)cc3)c(=O)c2cc1OCC	11	-1	3	7	2	.	.
COc1cccc(CN(C)C(=O)c2cc(COc3ccc(-n4cncn4)cc3)on2)c1	66	2	6	-1	3	46	41
Cc1ccc(Cc2c(-c3ccc(C)cc3)nc3c(Cl)cc(C(F)(F)F)cn23)cc1	60	.	.	.	.	-6	10
COc1ccc(-c2ccc3nncn3c2)cn1	-8	-1	9	2	.	.	.
CCc1ccc(NC(=O)CSc2nc3ccsc3c(=O)n2CCC(=O)O)cc1	-5	0	-6	23	-2	.	.
COc1ccc(/C=N/n2c(-c3cc(C)[nH]n3)n[nH]c2=S)cc1	4	1	2	1	-2	.	.
COc1ccc(C2=Nn3c(nnc3C3CCCCC3)SC2)cc1	.	.	-3	-2	.	.	.
O=c1cc(N2CCN(c3cccc(Cl)c3)CC2)[nH]c(=O)n1C1CCCCC1	57	-1	19	1	0	93*	28
CCC(NC(=O)c1cccc2c1C(=O)N(Cc1cccnc1)C2)c1ccccc1 (stereo not given)	.	.	-1	4	.	.	.
N#Cc1c(NC(=O)CSc2nc(N)cc(=O)[nH]2)sc2c1CCCCCC2	69	-2	2	17	0	36	45
CN(C)CCCNS(=O)(=O)c1ccc(NC2CCCCCC2)c([N+](=O)[O-])c1	49	-1	4	10	1	55	64
Nc1nc2n[nH]nc2c(=O)[nH]1	81*	0	-2	-2	1	24	53
COc1cc(C(=O)Nc2ccc(S(=O)(=O)Nc3cc(C)on3)cc2)cc(OC)c1OC	-4	-2	-1	10	-2	.	.
O=C(O)c1cc(-c2ccc(Cl)cc2)n(-c2ccc(Cl)cc2)n1	-38	-3	-7	13	2	.	.
O=C1NC(c2ccccc2)(c2ccccc2)C(=O)N1CNc1ccccn1	.	1	1	1	.	.	.
Oc1ccccc1/C=N/NC(=S)NC1CC2CC1C1C=CCC21 (stereo not given)	53	0	-3	12	-1	-102	-116
CC(=O)Nc1ccc(OCc2cccc3ccccc23)cc1	48	-2	4	0	1	47	44
Cc1ccc(NC(=O)C2CCN(S(=O)(=O)c3ccc4c(c3)NC(=O)C(C)S4)CC2)cc1C (stereo not given)	74*	-2	0	8	0	93*	73*
Nc1cc(C(=O)O)c(N)c2c1C(=O)c1ccccc1C2=O	-19	.	.	.	-58	.	.
O=C1/C(=C\c2ccco2)SC(=S)N1c1ccc(O)cc1	-1	2	0	16	2	.	.
O=C(NCc1cccnc1)/C(=C\c1ccc(-c2cccc(Cl)c2)o1)S(=O)(=O)c1ccccc1	91*	0	1	-1	2	63	-24
SMILES	NR2E3 ag-1	PG9 binder	NR1D1 modulator	rCAG binder	NR2E3 ag-2	NR2E3 ag confirm	GAL4-VP16 luc
CC(=NNC(=S)Nc1cccc(Cl)c1)c1ccccn1	95*	0	2	7	.	-65	-15
O=C(Cn1c(=O)cnc2ccccc21)Nc1cccc(S(=O)(=O)N2CCOCC2)c1	25	0	-3	7	3	.	.
Cc1ccc(-n2ncc3c(=O)n(CC(=O)N4CCN(C(=O)c5ccco5)CC4)cnc32)cc1	-6	0	-6	8	0	.	.
CC(C)(C)OC(=O)NCCCCCNC(=O)c1ncn(Cc2ccccc2)c1C(=O)NCCCCCNC(=O)OC(C)(C)C	31	0	-2	4	.	.	.
CC(C)(C)S(=O)N1C[C@@H]2CC(=O)C(CCO)=C2[C@H]1CCO (stereo not given in full)	.	-1	-2	2	.	.	.
O=C(O)C1(Nc2ccc([N+](=O)[O-])cc2[N+](=O)[O-])CCCC1	14	2	2	1	.	.	.
COC(=O)[C@]12C[C@H](CC(=O)NCC3CCCCC3)C(=O)N(Cc3ccccc3)C1=C[C@H](C(C)(C)C)O[C@@H]2C	.	1	-7	-1	.	.	.
CN(CC(=O)Nc1cccc(F)c1)C(=O)c1cccc(S(=O)(=O)N2CCN(c3ccc(F)cc3)CC2)c1	50	-1	-3	6	.	46	26
CC(C)(C)C(=O)NC(=S)NNC(=O)c1ccc(-c2ccccc2)cc1	62	.	.	.	3	96*	52
CC(C)(C)c1ccc(C(=O)Nc2ccc(CC(=O)O)cc2)o1	51	-2	-3	1	0	41	56
O=C(NCCNc1ccnc2cc(Cl)ccc12)c1ccccc1F	64	0	-4	5	0	54	57
CC(C)(C)c1ccc(OCc2ccc(C(=O)NN)o2)cc1	-172	-2	-2	0	3	.	.
Cc1cc(Nc2cnc3ccccc3n2)n(-c2ccccc2)n1	8	-2	-1	-4	-2	.	.
COc1ccc(C=NNc2ccc(S(=O)(=O)Nc3ccccc3C(=O)O)cc2[N+](=O)[O-])c(OC)c1	5	.	.	.	.	.	.
COc1ccc(-c2oc3c(c2C#CC2(O)CCCCC2)C(OC(C)=O)CCC3)cc1 (stereo not given)	-10	2	3	3	.	.	.
CCC(=O)N(C)C[C@H]1Oc2cc(-c3cccnc3)ccc2S(=O)(=O)N([C@H](C)CO)C[C@H]1C	5	-1	-5	1	.	.	.
O=C(c1cc(S(=O)(=O)N2CCN(c3ccccc3)CC2)ccc1Cl)N1CCCCCCC1	67	1	0	-2	3	79*	48
COC(=O)c1c(-c2ccc(C)cc2)csc1NC(=O)Cc1ccc(OC)c(OC)c1	57	-1	10	9	.	22	32
CCOc1ccc(-c2cccc(NS(=O)(=O)c3cc([N+](=O)[O-])ccc3Cl)c2)nn1	53	-2	-2	40*	-3	18	-4
CN(C(=O)COc1ccccc1C(=O)NCCOc1ccccc1)c1ccccc1	77*	0	-2	-8	7	80*	68
CC(C)C[C@H]1CNC(=O)C(=O)N1C[C@@H]1CCCN1C[C@H](Cc1ccccc1)N1C[C@H](CC(C)C)N(CC2CCCCC2)C(=O)C1=O	.	-2	-11	5	.	.	.
